ChEMBL document CHEMBL4622886, “Leucinostatins from Ophiocordyceps spp. and Purpureocillium spp. Demonstrate Selective Antiproliferative Effects in Cells Representing the Luminal Androgen Receptor Subtype of Triple Negative Breast Cancer” (2020)
Calls of active or inactive are those of the source. The rule behind the calls is not given here. Numbered stars: 1 amine (or outer) side, 2 acyl side, 3 side chain; on linkers, the order of the positions; unused ones are H or OH. Square brackets hold non-standard residues; d marks the D form. Peptide text beside a SMILES is read from it. * marks the point of attachment. X1 = CCC(=O)C[C@@H](O)C[C@@H](C)C[C@H](N[*:1])C(=O)[*:2]; X4 = CCCC[C@@H](O)C[C@@H](C)C[C@H](N[*:1])C(=O)[*:2]; X2 = CCC(=O)/C=C/C[C@@H](C)C[C@H](N[*:1])C(=O)[*:2]; X3 = CCC(=O)CCC[C@@H](C)C[C@H](N[*:1])C(=O)[*:2]; Hexenoyl(2E,4S-Me) = CC[C@H](C)/C=C/C(=O)*; Leu(3R-OH) = CC(C)[C@@H](O)[C@H](N)C(=O)O; NH((S)CH(Me)CH2NMe2) = C[C@@H](CN(C)C)N*; Pro(4S-Me) = C[C@@H]1CN[C@H](C(=O)O)C1; NH((S)CH(CH3)CH2NHMe) = CNC[C@H](C)N*; Aib = CC(C)(N)C(=O)O; βAla = NCCC(=O)O

Experiments:
MDA-MB-453 [1] = test: Antiproliferative activity against human MDA-MB-453 cells at 1 to 100 nM incubated for 48 hrs by sulforhodamine B assay; assay type: functional, cell-based
Procedure, shortened: (§1)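 IMEM with 5% FBS and 0.3% gentamicin; cells used within 4 months of thaw. After seeding at set densities and adhering, cells got compound or DMSO vehicle for 48 h, then were fixed and SRB-stained, with A560 read. GI50 (50% proliferation inhibition vs vehicle) came from non-linear regression of concentration-response curves; three independent experiments, each in triplicate.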

HCC1937 [2] = test: Antiproliferative activity against human HCC1937 cells up to 100 nM incubated for 48 hrs by sulforhodamine B assay; assay type: functional, cell-based
Procedure, shortened: (§2)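 Cells (RPMI-1640 with 5% FBS, 0.5% gentamicin; used within 4 months of thaw) were seeded at set densities, allowed to adhere, then treated 48 h with compound or DMSO vehicle. Cells were fixed and SRB-stained, with absorbance read at 560 nm. GI50 vs vehicle was taken by non-linear regression; three independent experiments, each in triplicate.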

SUM185PE [3] = test: Antiproliferative activity against human SUM185PE cells at 1 to 100 nM incubated for 48 hrs by sulforhodamine B assay; assay type: functional, cell-based; procedure, shortened: as §1
HCC1806 [4] = test: Antiproliferative activity against human HCC1806 cells up to 100 nM incubated for 48 hrs by sulforhodamine B assay; assay type: functional, cell-based; procedure, shortened: as §2
MDA-MB-231 [5] = test: Antiproliferative activity against human MDA-MB-231 cells up to 100 nM incubated for 48 hrs by sulforhodamine B assay; assay type: functional, cell-based; procedure, shortened: as §1
HCC1806 [6] = test: Antiproliferative activity against human HCC1806 cells at >1 uM incubated for 48 hrs by sulforhodamine B assay; assay type: functional, cell-based; procedure, shortened: as §2
MDA-MB-453 [7] = test: Antiproliferative activity against human MDA-MB-453 cells at > 1 uM incubated for 48 hrs by sulforhodamine B assay; assay type: functional, cell-based; procedure, shortened: as §1
BT-549 [8] = test: Antiproliferative activity against human BT549 cells at >1 uM incubated for 48 hrs by sulforhodamine B assay; assay type: functional, cell-based; procedure, shortened: as §2
HCC1937 [9] = test: Antiproliferative activity against human HCC1937 cells at >1 uM incubated for 48 hrs by sulforhodamine B assay; assay type: functional, cell-based; procedure, shortened: as §2
MDA-MB-231 [10] = test: Antiproliferative activity against human MDA-MB-231 cells at > 1 uM incubated for 48 hrs by sulforhodamine B assay; assay type: functional, cell-based; procedure, shortened: as §1
MDA-MB-453 [11] = test: Antiproliferative activity against human MDA-MB-453 cells incubated for 48 hrs by sulforhodamine B assay; assay type: functional; conditions: MDA-MB-453, 48 h; procedure, shortened: as §1
MDA-MB-231 [12] = test: Antiproliferative activity against human MDA-MB-231 cells incubated for 48 hrs by sulforhodamine B assay; assay type: functional; conditions: MDA-MB-231, 48 h; procedure, shortened: as §1
BT-549 [13] = test: Antiproliferative activity against human BT549 cells up to 100 nM incubated for 48 hrs by sulforhodamine B assay; assay type: functional, cell-based; procedure, shortened: as §2
SUM185PE [14] = test: Antiproliferative activity against human SUM185PE cells incubated for 48 hrs by sulforhodamine B assay; assay type: functional; procedure, shortened: as §1
mTORC1 (Homo sapiens) [15] = biological target: T1, mTORC1 (Homo sapiens) (UniProt P42345+Q8N122+Q9BVC4); conditions: MDA-MB-453, 10 nM
mTORC1 (Homo sapiens) [16] = biological target: T1, mTORC1 (Homo sapiens); conditions: MDA-MB-231, 10 nM

T1 sequence (Q8N122 whole entry, looked up, other chains not shown): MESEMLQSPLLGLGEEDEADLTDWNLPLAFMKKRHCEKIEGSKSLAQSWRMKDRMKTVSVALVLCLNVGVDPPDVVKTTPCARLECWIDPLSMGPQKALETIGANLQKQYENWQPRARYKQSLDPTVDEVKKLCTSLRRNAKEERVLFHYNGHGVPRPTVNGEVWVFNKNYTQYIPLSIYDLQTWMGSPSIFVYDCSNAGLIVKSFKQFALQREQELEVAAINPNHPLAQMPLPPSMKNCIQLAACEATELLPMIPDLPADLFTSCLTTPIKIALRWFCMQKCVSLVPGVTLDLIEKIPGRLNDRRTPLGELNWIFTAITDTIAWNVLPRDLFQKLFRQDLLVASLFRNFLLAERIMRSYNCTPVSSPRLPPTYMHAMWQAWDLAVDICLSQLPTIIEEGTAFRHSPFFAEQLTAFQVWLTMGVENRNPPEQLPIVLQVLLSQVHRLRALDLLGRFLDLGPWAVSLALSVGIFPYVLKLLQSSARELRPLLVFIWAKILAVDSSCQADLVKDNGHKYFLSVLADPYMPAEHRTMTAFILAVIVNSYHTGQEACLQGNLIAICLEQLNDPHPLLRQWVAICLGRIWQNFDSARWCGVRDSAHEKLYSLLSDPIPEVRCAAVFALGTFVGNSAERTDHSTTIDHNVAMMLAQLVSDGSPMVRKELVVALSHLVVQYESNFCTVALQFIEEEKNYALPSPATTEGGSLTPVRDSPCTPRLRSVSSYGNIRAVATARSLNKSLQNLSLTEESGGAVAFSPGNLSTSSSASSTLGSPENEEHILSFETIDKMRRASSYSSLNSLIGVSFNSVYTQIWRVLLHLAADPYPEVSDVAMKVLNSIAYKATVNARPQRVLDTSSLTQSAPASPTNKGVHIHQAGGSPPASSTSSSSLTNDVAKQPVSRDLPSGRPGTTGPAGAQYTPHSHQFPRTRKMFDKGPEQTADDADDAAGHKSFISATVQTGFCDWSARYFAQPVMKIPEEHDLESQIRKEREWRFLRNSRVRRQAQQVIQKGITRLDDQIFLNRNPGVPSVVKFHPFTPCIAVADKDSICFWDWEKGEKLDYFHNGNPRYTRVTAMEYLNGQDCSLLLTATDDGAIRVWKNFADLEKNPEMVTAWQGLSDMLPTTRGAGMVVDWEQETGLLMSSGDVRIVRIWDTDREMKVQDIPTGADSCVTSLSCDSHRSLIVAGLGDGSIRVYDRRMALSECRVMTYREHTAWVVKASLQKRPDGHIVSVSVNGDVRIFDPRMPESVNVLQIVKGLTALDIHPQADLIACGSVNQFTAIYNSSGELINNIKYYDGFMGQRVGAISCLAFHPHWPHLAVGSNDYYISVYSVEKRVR
T1 sequence (Q9BVC4 whole entry, looked up, other chains not shown): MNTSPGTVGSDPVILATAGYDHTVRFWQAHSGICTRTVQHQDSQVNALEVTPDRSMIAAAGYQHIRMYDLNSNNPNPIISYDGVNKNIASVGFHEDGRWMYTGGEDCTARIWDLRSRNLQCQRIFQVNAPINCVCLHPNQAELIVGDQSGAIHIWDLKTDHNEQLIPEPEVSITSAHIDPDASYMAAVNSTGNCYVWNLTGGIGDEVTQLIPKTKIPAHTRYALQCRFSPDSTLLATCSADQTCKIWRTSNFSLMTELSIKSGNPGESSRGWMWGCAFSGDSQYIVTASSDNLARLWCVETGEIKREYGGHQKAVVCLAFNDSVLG

Row | SMILES | Activity (MDA-MB-453 [1]) | Activity (HCC1937 [2]) | Activity (SUM185PE [3]) | Activity (HCC1806 [4]) | Activity (MDA-MB-231 [5]) | Activity (HCC1806 [6]) | Activity (MDA-MB-453 [7]) | Activity (BT-549 [8]) | Activity (HCC1937 [9]) | Activity (MDA-MB-231 [10]) | GI50 (MDA-MB-453 [11]) | GI50 (MDA-MB-231 [12]) | Activity (BT-549 [13]) | GI50 (SUM185PE [14]) | inhibition (mTORC1 (Homo sapiens) [15]) | inhibition (mTORC1 (Homo sapiens) [16])
1 | CC[C@H](C)/C=C/C(=O)N1C[C@@H](C)C[C@H]1C(=O)N[C@@H](CC(C)C)C(=O)N[C@H](C(=O)NC(C)(C)C(=O)N[C@@H](CC(C)C)C(=O)N[C@@H](CC(C)C)C(=O)NC(C)(C)C(=O)NC(C)(C)C(=O)NCCC(=O)N[C@@H](C)CNC)[C@H](O)C(C)C ({Hexenoyl(2E,4S-Me)}-[Pro(4S-Me)]L[Leu(3R-OH)][Aib]LL[Aib][Aib][βAla]-{NH((S)CH(CH3)CH2NHMe)}) | Active | inactive | Active | inactive | inactive | Active | Active | Active | Active | Active | 2.6 nM | > 100 nM | inactive | 2 nM |  | 
2 | CCC(=O)/C=C/C[C@@H](C)C[C@H](NC(=O)[C@@H]1C[C@H](C)CN1C(=O)/C=C/[C@@H](C)CC)C(=O)N[C@H](C(=O)NC(C)(C)C(=O)N[C@@H](CC(C)C)C(=O)N[C@@H](CC(C)C)C(=O)NC(C)(C)C(=O)NC(C)(C)C(=O)NCCC(=O)N[C@@H](C)CNC)[C@H](O)C(C)C ({Hexenoyl(2E,4S-Me)}-[Pro(4S-Me)][X2][Leu(3R-OH)][Aib]LL[Aib][Aib][βAla]-{NH((S)CH(CH3)CH2NHMe)}) | Active | inactive | Active | inactive | inactive | Active | Active | Active | Active | Active | 4 nM | > 100 nM | inactive | 2.2 nM |  | 
3 | CO[C@H]1C[C@@H]2CC[C@@H](C)[C@@](O)(O2)C(=O)C(=O)N2CCCC[C@H]2C(=O)O[C@H]([C@H](C)C[C@@H]2CC[C@@H](O)[C@H](OC)C2)CC(=O)[C@H](C)/C=C(\C)[C@@H](O)[C@@H](OC)C(=O)[C@H](C)C[C@H](C)/C=C/C=C/C=C/1C [SIROLIMUS] |  |  |  |  |  |  |  |  |  |  | 0.05 nM | > 100 nM |  | 0.04 nM | Active | Active
4 | CCC(=O)/C=C/C[C@@H](C)C[C@H](NC(=O)[C@@H]1C[C@H](C)CN1C(=O)/C=C/[C@@H](C)CC)C(=O)N[C@H](C(=O)NC(C)(C)C(=O)N[C@@H](CC(C)C)C(=O)N[C@@H](CC(C)C)C(=O)NC(C)(C)C(=O)NC(C)(C)C(=O)NCCC(=O)N[C@@H](C)CN(C)C)[C@H](O)C(C)C ({Hexenoyl(2E,4S-Me)}-[Pro(4S-Me)][X2][Leu(3R-OH)][Aib]LL[Aib][Aib][βAla]-{NH((S)CH(Me)CH2NMe2)}) | Active | inactive | Active | inactive | inactive | Active | Active | Active | Active | Active | 7.9 nM | > 100 nM | inactive | 4.4 nM |  | 
5 | CCC(=O)CCC[C@@H](C)C[C@H](NC(=O)[C@@H]1C[C@H](C)CN1C(=O)/C=C/[C@@H](C)CC)C(=O)N[C@H](C(=O)NC(C)(C)C(=O)N[C@@H](CC(C)C)C(=O)N[C@@H](CC(C)C)C(=O)NC(C)(C)C(=O)NC(C)(C)C(=O)NCCC(=O)N[C@@H](C)CN(C)C)[C@H](O)C(C)C ({Hexenoyl(2E,4S-Me)}-[Pro(4S-Me)][X3][Leu(3R-OH)][Aib]LL[Aib][Aib][βAla]-{NH((S)CH(Me)CH2NMe2)}) | Active | inactive | Active | inactive | inactive | Active | Active | Active | Active | Active |  | > 100 nM | inactive |  |  | 
6 | CCC(=O)C[C@@H](O)C[C@@H](C)C[C@H](NC(=O)[C@@H]1C[C@H](C)CN1C(=O)/C=C/[C@@H](C)CC)C(=O)N[C@H](C(=O)NC(C)(C)C(=O)N[C@@H](CC(C)C)C(=O)N[C@@H](CC(C)C)C(=O)NC(C)(C)C(=O)NC(C)(C)C(=O)NCCC(=O)N[C@@H](C)CN(C)C)[C@H](O)C(C)C ({Hexenoyl(2E,4S-Me)}-[Pro(4S-Me)][X1][Leu(3R-OH)][Aib]LL[Aib][Aib][βAla]-{NH((S)CH(Me)CH2NMe2)}) | Active | inactive | Active | inactive | inactive | Active | Active | Active | Active | Active |  |  | inactive |  |  | 
7 | CCCC[C@@H](O)C[C@@H](C)C[C@H](NC(=O)[C@@H]1C[C@H](C)CN1C(=O)/C=C/[C@@H](C)CC)C(=O)N[C@H](C(=O)NC(C)(C)C(=O)N[C@@H](CC(C)C)C(=O)N[C@@H](CC(C)C)C(=O)NC(C)(C)C(=O)NC(C)(C)C(=O)NCCC(=O)N[C@@H](C)CN(C)C)[C@H](O)C(C)C ({Hexenoyl(2E,4S-Me)}-[Pro(4S-Me)][X4][Leu(3R-OH)][Aib]LL[Aib][Aib][βAla]-{NH((S)CH(Me)CH2NMe2)}) | Active | inactive | Active | inactive | inactive | Active | Active | Active | Active | Active |  | > 100 nM | inactive |  |  | 
8 | CC[C@H](C)/C=C/C(=O)N1C[C@@H](C)C[C@H]1C(=O)N[C@@H](CC(C)C)C(=O)N[C@H](C(=O)NC(C)(C)C(=O)N[C@@H](CC(C)C)C(=O)N[C@@H](CC(C)C)C(=O)NC(C)(C)C(=O)NC(C)(C)C(=O)NCCC(=O)N[C@@H](C)CN(C)C)[C@H](O)C(C)C ({Hexenoyl(2E,4S-Me)}-[Pro(4S-Me)]L[Leu(3R-OH)][Aib]LL[Aib][Aib][βAla]-{NH((S)CH(Me)CH2NMe2)}) | Active | inactive | Active | inactive | inactive | Active | Active | Active | Active | Active | 2.3 nM | > 100 nM | inactive | 1.4 nM |  | 
9 | CCC(=O)CCC[C@@H](C)C[C@H](NC(=O)[C@@H]1C[C@H](C)CN1C(=O)/C=C/[C@@H](C)CC)C(=O)N[C@H](C(=O)NC(C)(C)C(=O)N[C@@H](CC(C)C)C(=O)N[C@@H](CC(C)C)C(=O)NC(C)(C)C(=O)NC(C)(C)C(=O)NCCC(=O)N[C@@H](C)CNC)[C@H](O)C(C)C ({Hexenoyl(2E,4S-Me)}-[Pro(4S-Me)][X3][Leu(3R-OH)][Aib]LL[Aib][Aib][βAla]-{NH((S)CH(CH3)CH2NHMe)}) | Active | inactive | Active | inactive | inactive | Active | Active | Active | Active | Active |  | > 100 nM | inactive |  |  | 
10 | CCCC[C@@H](O)C[C@@H](C)C[C@H](NC(=O)[C@@H]1C[C@H](C)CN1C(=O)/C=C/[C@@H](C)CC)C(=O)N[C@H](C(=O)NC(C)(C)C(=O)N[C@@H](CC(C)C)C(=O)N[C@@H](CC(C)C)C(=O)NC(C)(C)C(=O)NC(C)(C)C(=O)NCCC(=O)N[C@@H](C)CNC)[C@H](O)C(C)C ({Hexenoyl(2E,4S-Me)}-[Pro(4S-Me)][X4][Leu(3R-OH)][Aib]LL[Aib][Aib][βAla]-{NH((S)CH(CH3)CH2NHMe)}) | Active | inactive | Active | inactive | inactive | Active | Active | Active | Active | Active |  | > 100 nM | inactive |  |  | 
